hIAP activ = increases human intestinal alkaline phosphatase activity | activation factor at 10 µM | hit rate 0.16% among 330,000 | P09923 | purified human IAP, CDP-Star luminescence, 30 min; hits give high values; 1 = vehicle-only enzyme, 0 = enzyme-free background | AID 2524;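 active = activation factor of the enzyme at least 2-fold when tested at 20 µM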
Target sequence (P09923 whole entry, looked up): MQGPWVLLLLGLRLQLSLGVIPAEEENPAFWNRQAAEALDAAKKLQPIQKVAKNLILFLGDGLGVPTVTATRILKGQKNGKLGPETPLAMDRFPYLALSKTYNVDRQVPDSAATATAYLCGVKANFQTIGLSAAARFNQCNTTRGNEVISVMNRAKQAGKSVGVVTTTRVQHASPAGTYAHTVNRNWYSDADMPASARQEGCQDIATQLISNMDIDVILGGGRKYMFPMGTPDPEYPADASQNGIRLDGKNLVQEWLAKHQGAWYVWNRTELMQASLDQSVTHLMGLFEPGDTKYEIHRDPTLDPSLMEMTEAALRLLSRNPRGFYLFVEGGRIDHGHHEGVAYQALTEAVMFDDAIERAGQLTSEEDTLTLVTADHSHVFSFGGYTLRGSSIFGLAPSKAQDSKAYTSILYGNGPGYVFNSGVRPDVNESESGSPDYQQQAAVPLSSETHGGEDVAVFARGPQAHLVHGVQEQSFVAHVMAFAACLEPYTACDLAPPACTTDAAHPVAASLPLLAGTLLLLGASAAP
bIAP inh = blocks bovine intestinal alkaline phosphatase activity; purified bovine IAP, CDP-star luminescence, 30 min; inhibition, % at 20 µM; 190,000 tested, under 10 active;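 active = over 50% inhibition of intestinal alkaline phosphatase at 20 µM in the single-dose screen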
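Assay system: bovine IAP enzyme; medium: DEA buffer 100 mM, pH 9.8, with MgCl2 1.0 mM, ZnCl2 0.02 mM; doses: 20 µM single dose; incubation: enzyme reaction for 30 min at room temperature; detection: CDP-star luminescence signal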
hIAP inh = human IAP inhibition. inhibition, % at 10 µM. AID 2544. hit rate 0.12% among 330,000. P09923. purified IAP, CDP-Star luminescence, 30 min;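 active = inhibition reaching a set limit with compound at 10 µM in the primary screen, cut at about 35% in these data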;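 note: plate controls were DMSO wells with enzyme for no effect and no-enzyme buffer wells for full effect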
mIAP act = mouse IAP activation | activation factor at 10 µM | muIAP, CDP-Star luminescence, 30 min; hits give high values; 1 = vehicle-only enzyme signal, 0 = enzyme-free wells | hit rate 0.24% among 330,000 | AID 2805;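 active = activation factor of at least 2 at 20 µM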
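also added = chemiluminescent substrate CDP-Star | test system = mouse IAP enzyme | signal = chemiluminescence readout | compound = DMSO-dissolved test compounds | incubation = 30 min at room temperature | benchmarks = DMSO wells, no-enzyme wells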
bIAP act = increases bovine intestinal alkaline phosphatase activity | purified bovine IAP, CDP-star luminescence, 30 min; hits give high values; fold of DMSO-control signal, blank-subtracted | activation factor at 20 µM | hit rate 0.17% among 200,000;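 active = activation factor of 2 or more at 20 µM, a signal rise over negative controls twice the positive control's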
mIAP inh = mouse IAP inhibition; purified mouse IAP, CDP-Star luminescence, 30 min; inhibition, % at 10 µM; hit rate 0.2% among 330,000;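 active = inhibition of at least 40% at 10 µM in the primary screen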;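 note: plate controls were DMSO with enzyme for no effect and no enzyme wells for full effect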
hIAP act confirm = human IAP activation confirmation | AID 434926 | purified IAP, CDP-Star luminescence, 30 min; hits give low values | shares compounds with hIAP activ | activation (%Activity, negative = activation), % at 8.3 µM | hit rate 10% among 880;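 active = at least twofold enzyme activation in any of six single-dose repeats, which the averaged readout prints as negative percent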
* marks the source's active call; other numbers are inactive results; · = no result shown. Hits are enriched below; roughly 0.72% of the tested compounds scored in any of these assays.

SMILES	hIAP activ	bIAP inh	hIAP inh	mIAP act	bIAP act	mIAP inh	hIAP act confirm
COCC(=O)NC1CC2CCCC(C1)N2Cc1ccccc1 (configuration not stated)	1.1	-1	-8	0.94	1	6	·
Fc1ccc(-c2csc(NC(=S)Nc3ccccc3)n2)cc1	0.9	·	10	0.86	·	14	·
CN(C)c1ccc(N=Nc2cccc3ccoc23)cc1	0.64	·	36*	0.72	·	28	-35
COc1ccc(O)c(/C=N/NC(=O)c2cccc(N3CCCC3=O)c2)c1	2*	·	-105	1.1	·	-10	-1
Cc1cc(N(C)/N=C/c2ccccc2O)nc(-c2ccccc2O)n1	2.3*	-23	-130	1.1	1.2	-11	-37
NCCNc1ccc(C(=O)N2c3ccccc3Sc3ccccc32)cc1[N+](=O)[O-]	3.5*	·	-246	0.96	·	4	-42
CSCCC(NC(=O)c1ccccc1Cl)C(=O)NNC(=O)c1ccccc1O (configuration not stated)	1.5	·	-55	0.71	·	29	·
CCOc1ccc(CC(=O)NNC(=S)NC2CCCCC2)cc1OCC	2.1*	6	-110	1	0.9	-2	-80*
O=C(CCCC(=O)N/N=C\c1ccccn1)N/N=C\c1ccccn1	2*	-6	-102	1	1.1	-4	2
Cc1ccc(C(=O)N(CC(=O)NC2CCCC2)c2ccc3c(c2)OCCO3)s1	1.1	-11	-13	1.1	1.1	-12	·
Cc1nc2cc(NCc3nc4ccccc4n3Cc3ccccc3)ccc2n1C	1.2	-53	-16	1	1.5	-1	·
O=c1oc(-c2ccc(O)c(O)c2)cc2cc(O)cc(O)c12	0.31	·	69*	0.65	·	35	25
Nc1nc(-c2ccccc2)c(N=Nc2cccc3ccccc23)s1	0.65	0	35*	0.69	1	30	15
COc1ccc(NC(=O)c2cc(-c3cc(Cl)ccc3O)n[nH]2)c(OC)c1	1.4	·	-36	0.98	·	2	·
Fc1cc(NC(=S)NCc2ccc(CNC(=S)Nc3ccc(Cl)c(F)c3)cc2)ccc1Cl	1.1	·	-15	2.1*	·	-112	·
Cn1cc([N+](=O)[O-])c(C(=O)Nc2cc(Oc3cccnc3)cc([N+](=O)[O-])c2)n1	1.1	13	-6	0.94	0.9	6	·
COc1cc(/C=C2\SC(=S)N(NC(=O)c3ccc(O)cc3)C2=O)ccc1O	0.56	·	44*	0.66	·	34	2
COc1ccc(C(=O)NC(=S)NNC(=O)c2ccccc2O)cc1	2.3*	·	-134	0.73	·	27	-8
CC(C)n1c(C(O)c2ccc3c(c2)OCO3)nc2ccccc21 (configuration not stated)	0.88	-165	12	1	2.6*	0	·
Cc1cc2cccc(C)c2nc1SCC(=O)NNC(=O)c1ccco1	1.7	-23	-74	1.1	1.2	-8	·
CC(C)(C)NC(=O)C(=O)NNC(=O)COc1ccccc1	2.1*	-6	-107	0.92	1.1	8	39
O=C(CSc1nc2c(c(=O)n1-c1ccccc1)SCC2)N1CCN(c2ccccc2)CC1	0.92	2	8	1	1	-2	·
Cc1ccc(NC(=S)NC2CC3CCC(C2)N3Cc2ccco2)cc1C (configuration not stated)	1.2	0	-19	1.4	1	-42	·
COc1ccc(CCNCC(=O)Nc2ccccc2C(F)(F)F)cc1	0.98	-12	2	1	1.1	-4	·
Cc1cccc(OCC(=O)N2CCN(C(=O)c3ccco3)CC2)c1	0.96	-3	4	1	1	0	·
SMILES	hIAP activ	bIAP inh	hIAP inh	mIAP act	bIAP act	mIAP inh	hIAP act confirm
COc1ccc(NS(=O)(=O)c2cc(NC(=O)c3ccc(=O)[nH]n3)ccc2C)cc1	1	·	-2	0.99	·	1	·
NC(=O)c1ccc(SCC(=O)OCC(=O)N2CCN(C(=O)c3ccco3)CC2)c([N+](=O)[O-])c1	1.1	·	-15	1	·	-2	·
COc1ccc(CC(NC(C)=O)C(=O)NC2CCN(C(=O)NCc3ccccc3)CC2)cc1 (configuration not stated)	0.64	-2	36*	0.91	1	9	-49
Cc1ccc(O)c(-c2cc(C(=O)NCc3ccc4c(c3)OCO4)[nH]n2)c1	2.1*	6	-106	1.3	0.9	-31	20
S=C(Nc1ccc(Oc2ccc(NC(=S)NC3CCCCC3)cc2)cc1)NC1CCCCC1	0.98	-39	2	2.4*	1.4	-142	·
CCc1nnc(NC(=O)CSc2nnc(C)c(=O)n2N)s1	0.54	·	46*	1.1	·	-5	41
O=C(CSc1nnc(-c2ccccc2O)n1Cc1ccccc1)NNC(=O)c1ccccc1O	2.5*	-4	-146	0.8	1	20	-41
CCC1CCCCN1C(=O)CSc1n[nH]c(N)n1 (configuration not stated)	0.84	·	16	0.9	·	10	·
CCn1c2ccccc2c2cc(NC(=O)c3coc(=O)c(Br)c3)ccc21	0.58	·	42*	0.85	·	15	39
CC(C)(C)c1ccc(COC(=O)Nc2ccc(F)cc2)cc1	0.93	24	8	1.2	0.8	-15	·
Cc1cc(NC(=O)Nc2cccc(Cl)c2)n(-c2ccccn2)n1	1.2	·	-17	1.7	·	-68	·
COc1cc(/C=C2/C(=O)N(c3ccc(Br)cc3)N=C2C)cc([N+](=O)[O-])c1O	0.62	·	38*	0.92	·	8	-42
COC(=O)[C@H](Cc1c[nH]c2ccccc12)NC(=O)Nc1ccccc1OC	1.1	·	-15	1.1	·	-11	·
Cc1cc(-n2c(SCC(=O)NCCC3=CCCCC3)nc3n[nH]c(C)c3c2=N)ccc1Cl	2.1*	·	-106	1.2	·	-21	-29
CCOC(=O)c1cnc(-n2nc(C)cc2C)nc1NNc1nc(C)cc(C)n1	2	·	-100	0.66	·	34	72
O=C(CN1CCN(c2ccc(F)cc2)CC1)NCc1ccc(Cl)cc1	1	·	-1	0.94	·	6	·
O=C(NC(=S)NNC(=O)c1ccco1)c1ccccc1	2*	·	-103	0.73	·	27	21
O=C(NNC(=S)NC1CCCCC1)c1ccccc1Br	2*	·	-101	1	·	-3	-43*
COc1cc(/C=N\NS(=O)(=O)c2ccccc2)cc(OC)c1OC	0.63	·	37*	1.1	·	-6	31
N#C/C(=C/c1ccc(-c2ccc(S(N)(=O)=O)cc2)o1)C(=O)Nc1ccccc1	1	2	-5	0.72	1	28	·
O=C1C2CC=CCC2C(=O)N1c1n[nH]c(-c2ccccc2)n1 (configuration not stated)	0.08	·	92*	0.97	0.1	2	-46
CCCn1c(N/N=C\C=C\c2ccccc2)nc2c1c(=O)[nH]c(=O)n2C	2.2*	-44	-123	0.88	1.4	12	2
COc1ccc(NC(=O)C2CCN(S(=O)(=O)c3ccc(C)cc3)CC2)cc1OC	1.1	8	-12	1.2	0.9	-23	·
O=C(C1CCN(S(=O)(=O)c2ccccc2)CC1)N1CCOCC1	0.6	10	40*	0.91	0.9	9	-26
